Assay results collected from several papers.
Protocols differ between the studies behind these lines.
TEK: Angiopoietin-1 receptor (TEK, Homo sapiens, UniProt Q02763)
TEK Y897S: Angiopoietin-1 receptor (TEK, Homo sapiens, UniProt Q02763, Y897S)

The inhibition of `CCN(CC)CCNC(=O)c1c(C)[nH]c(/C=C2\C(=O)Nc3ccc(F)cc32)c1C` is reported as -2% (TEK; enzyme activity, inhibitor; 0.3 µM).
For `CNCc1ccc(-c2cc(-c3nc(-c4ccc(S(=O)(=O)C(C)C)cc4)cnc3N)on2)cc1`, the inhibition was 0% (TEK; enzyme activity, inhibitor; 0.4 µM).
For `CS(=O)(=O)Nc1cccc(-c2csc(NC(=O)CSc3nc4nccnc4c(=O)n3CCc3ccccc3)n2)c1`, the inhibition was 3% (TEK; enzyme activity, inhibitor; 10 µM).
With `C[C@H](c1ccc(F)cc1)N(Cc1cccc(C(=O)O)c1)C(=O)c1cnc2ccccc2c1` the remaining binding was 98% (TEK; cell-free assay, competition with immobilised ligand; 1 µM).
With `Cc1[nH]c(/C=C2\C(=O)Nc3ccc(F)cc32)c(C)c1C(=O)N[C@H]1CCN(C(=O)N(C)C)C1` the remaining activity was 94% (TEK; enzyme activity, inhibitor; 0.1 µM).
For `CCCOc1ccc(OC)c(F)c1C(=O)c1ccc(C(=O)N[C@@H]2CNC[C@H]2NC(=O)c2ccc3[nH]ncc3c2)cc1`, the remaining activity was 49% (TEK; enzyme activity, inhibitor; 10 µM).
`CC(=O)N1CCC(c2ccc(C(=O)NC3=NCCN3)cc2C(F)(F)F)CC1` has a remaining binding of 100% (TEK; cell-free assay, competition with immobilised ligand; 1 µM).
The remaining activity of `CCN(CC)c1ccc(C2=NNC(=O)CC2C)cc1[N+](=O)[O-]` (stereo not drawn) is reported as 24% (TEK; enzyme activity, inhibitor; 10 µM).
`CCCS(=O)(=O)Nc1ccc(F)c(C(=O)c2c[nH]c3ncc(-c4ccc(Cl)cc4)cc23)c1F` has an inhibition of less than 10% (TEK; enzyme activity, inhibitor; 1 µM).
`O=C1NC(=O)c2cc(Nc3ccc(F)cc3)c(Nc3ccc(F)cc3)cc21` gave a remaining signal of 97.6% (TEK; cell-free assay; 0.5 µM).
The remaining binding of `Cc1c[nH]c2nccc(Oc3c(F)cc(Nc4cc(Cl)nc(N)n4)cc3F)c12` is reported as 95% (TEK; cell-free assay, competition with immobilised ligand; 0.1 µM).
For `O=C1Nc2ccc(Cl)cc2C1=Cc1cc(Cl)c(O)c(Cl)c1`, the remaining signal was 93% (TEK; cell-free assay; 0.5 µM).
With `Cc1ccc(NC(=O)c2ccc(C)c(C(F)(F)F)c2)cc1C#Cc1nn(C2CCC(O)CC2)c2ncnc(N)c12` (stereo not drawn) the remaining signal was 0% (Angiopoietin-1 receptor (TEK, Homo sapiens, UniProt Q02763, R849W); cell-free assay; 10 µM).
`Cc1sc(C(=O)NC2COC2)cc1-n1cc(NC(=O)Nc2c(F)cccc2Cl)cn1` gave a remaining activity of 86.6% (TEK; enzyme activity, inhibitor; 10 µM).
For `CC(C)(C)c1nc2c(s1)c1nc(N)ncc1c1ccc(NS(=O)(=O)c3c(F)cccc3F)c(F)c12`, the remaining activity was 79% (TEK; enzyme activity, inhibitor, radiometric; 1 µM).
`CC1=C(C#N)[C@@H](c2ccc3[nH]nc(C)c3c2)C(C#N)=C(c2ccc(Cl)cc2)N1` gave a remaining binding of 74.5% (TEK; cell-free assay, competition with immobilised ligand; 1 µM).
With `Cc1cnc(NC2CCOCC2)nc1-n1cnc(C(=O)NC(CN)c2cc(F)cc(Cl)c2)c1` (stereo not drawn) the remaining activity was 105% (TEK Y897S; enzyme activity, inhibitor, radiometric; 1 µM).
With `CC(C)CC(=O)N1CCc2nc(-c3ccc(Br)cc3)nc(N(C)Cc3ccccc3)c2C1` the remaining binding was 100% (TEK; cell-free assay, competition with immobilised ligand; 0.1 µM).
With `Cc1ccc(C(=O)Nc2ccc(CN3CCN(C)CC3)c(C(F)(F)F)c2)cc1C#Cc1cnc2cccnn12` the remaining signal was 5.2% (TEK; cell-free assay; 23.5 nM).
`CCCOc1ccc([C@H]2[C@H](C(=O)O)[C@@H](c3ccc4c(c3)OCO4)CN2CC(=O)Nc2c(CC)cccc2CC)cc1` gave a remaining binding of 100% (TEK; cell-free assay, competition with immobilised ligand; 1 µM).
With `CC(C)(O)[C@H]1CC[C@H](Nc2ccc3ncc(-c4cccc(C(F)(F)F)c4)n3n2)CC1` the remaining activity was 89% (TEK; enzyme activity, inhibitor; 1 µM).
`Cc1cc(NC(=O)c2cccc3cc(-c4cccc5[nH]nc(N)c45)ccc23)ccc1F` has an activity vs control of 103% (TEK Y897S; enzyme activity, inhibitor; 0.1 µM).
With `COc1cc2ncnc(Nc3ccc(Oc4ccccc4)cc3C)c2cc1OC` the inhibition was 13% (TEK; enzyme activity, inhibitor; 1 µM).
For `Cc1ccc(NC(=O)c2ccc(CN3CCN(C)CC3)cc2)cc1Nc1nc(-c2cccnc2)cs1`, the remaining signal was 97.2% (TEK; cell-free assay; 0.5 µM).
With `CNC(=O)c1cc2c(Oc3ccc(NC(=O)C4(C(=O)Nc5ccc(F)cc5)CC4)cc3)ccnc2cc1OC` the inhibition was 99% (TEK; enzyme activity, inhibitor, radiometric; 1 µM).
`COc1cc(Cl)c(C(=O)N[C@@H](CN[C@H]2CC[C@@H](N)CC2)Cc2ccc(C#N)cc2)cc1-c1ccc(CN[C@H](C)c2ccc(C)cc2)o1` gave a remaining activity of 79% (TEK; enzyme activity, inhibitor; 1 µM).
`Cn1cc(Cl)c2c(Oc3c(F)cc(Nc4cc(Cl)nc(N)n4)cc3F)ccnc21` gave a remaining binding of 100% (TEK; cell-free assay, competition with immobilised ligand; 0.1 µM).
For `COc1cc(Nc2cnc(C#N)c(O[C@H](C)CN(C)C)n2)ncc1-c1cnn(C)c1`, the remaining activity was 90% (TEK; enzyme activity, inhibitor, radiometric; 10 µM).
The remaining binding of `CN([C@@H]1CCc2c(CC(=O)O)c3cc(S(C)(=O)=O)ccc3n2C1)S(=O)(=O)c1ccc(F)cc1` is reported as 88% (TEK; cell-free assay, competition with immobilised ligand; 1 µM).
`COc1cc2nccc(Oc3ccc(NC(=O)c4c5n(n(-c6ccc(F)cc6)c4=O)CCCC5)cc3)c2cc1OC` gave an inhibition of 26% (TEK; enzyme activity, inhibitor; 0.1 µM).
